# Only some compounds are listed: those with a hit (about 6.6% of all), similar ones and a draw of the others.
# tolC growth inh – growth inhibitors of E. coli tolC mutant, primary screen, strain BW25113 ΔtolC::kan, 384-well. OD615. growth inhibition, % at 10 µM (by protocol). hit rate 2.2% among 65,000. AID 573, 2007;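 active = growth inhibition at or above a cutoff equal to the mean over every tested compound plus 3 SD, cut at about 60% in these data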;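 also: growth measured after 20 h incubation at 37 °C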
#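 Material: E. coli BW25113 ΔtolC::kan, tolC deletion mutant strain. Measure: percent growth inhibition. Schedule: 37 °C, 20 h exposure. Doses: single-point testing at 10 µM. Signal: A615 absorbance measurement. Buffer or medium: kanamycin-containing LB broth (50 µg/mL).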
# PostGolgi ctrl – growth inhibition of yeast control strain, primary screen, counter-screen for post-Golgi transport modulator project; efflux-deficient yeast background strain, growth absorbance A615, 16 h; inhibition, % at 10 µM; hit rate 5% among 98,000; AID 738, 2007
# HER2 expr 66K – inhibitors of Her2 protein expression, primary screen, SKBR-3 cells, AlphaScreen, 66K library; SKBR-3 HER2 protein level, 18-24 h; hits give low values; hit rate 0.69% among 65,000; Receptor tyrosine-protein kinase erbB-2 (Homo sapiens), P04626; HER2 level % of control, % at 10 µM;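 active = HER2 level under 5% of the carrier-only control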;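 also: 100% = DMSO carrier and 0% = 500 nM PU-H71 HSP90 inhibitor; lower value means stronger loss of Her2 protein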
# PostGolgi yeast – phenotypic screen on post-Golgi transport, primary screen | post-Golgi transport phenotypic cell assay | AID 739, 2007 | hit rate 0.9% among 98,000 | inhibition, % at 10 µM;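 also: yeast cells grown in 1536-well plates; yeast grown about 18 h at 30C before absorbance read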
# Ecoli WT expand – growth inhibitors of wild-type E. coli, primary screen, strain BW25113, expanded library, OD600; hit rate 0.15% among 98,000; OD600 absorbance; growth inhibition, % at 100 µM;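 active = growth inhibition above about 50% at one test dose, limit read from the data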;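 also: growth measured after 20 h incubation at 37 °C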
# * hit, by the source's call; x = no result given. Rule as the data show it, unless noted: active = inhibition above about 30%; inactive = the rest.
SMILES,tolC growth inh,PostGolgi ctrl,HER2 expr 66K,PostGolgi yeast,Ecoli WT expand
CCc1nc(SCC(=O)Nc2sc(C)c(C)c2C(=O)OC)c2ccccc2n1,x,5,x,3,-2
Cc1nc2ccc(NC(=O)c3cccs3)cc2c(=O)n1Cc1ccc(Cl)cc1,x,32*,x,-3,-13
O=S(=O)(Nc1ccncc1)c1ccc(Cl)cc1,x,-1,x,-4,-4
O=C(c1cc(Cl)c(=O)n(Cc2ccc(Cl)cc2)c1)N1CCOCC1,x,8,x,4,-5
CCSc1ncc(/C=N/Nc2ccc(Cl)cc2)n1C,x,23,x,32*,2
O=C1NC(c2ccccc2)C(C(=O)c2cccs2)=C1O (configuration not stated),-7,13,99,24,-3
Cc1ccc(S(=O)(=O)N2CCCC(C(=O)NCCc3ccc4c(c3)OCO4)C2)cc1 (configuration not stated),12,5,95,-4,1
N#Cc1nc(-c2cccs2)oc1NCCc1ccccc1,-5,34*,90,0,13
CCCCCCn1c(N2CCN(c3ccccc3)CC2)nc2c1c(=O)n(C)c(=O)n2C,80*,22,54,-1,-23
Cc1cc(NC(=O)CSc2ccc3ccccc3c2)no1,x,1,x,1,-8
Cc1ccc(S(=O)(=O)N2CN(Cc3ccco3)c3nc4ccccc4nc32)cc1C,x,32*,x,-1,-11
CC(=O)Oc1ccccc1-c1nc(C)nc(N(C)C(C)=O)n1,1,9,115,4,-3
CCOC(=O)CN1N=C(/C=C/c2ccc(C)cc2)CCC1=O,x,14,x,7,-4
Cc1ccc(OCC(=O)Nc2ccccc2N2CCOCC2)c(C)c1,x,7,x,9,6
CC1CC(N(C(=O)c2ccccc2Cl)c2ccccc2)c2ccccc2N1 (configuration not stated),x,39*,x,3,-7
CCCNC(=O)Cn1c(=O)oc2ccccc21,x,14,x,39*,6
CC1=C(C(=O)NCc2ccccc2)C(c2cccs2)n2ncnc2N1 (configuration not stated),-1,-5,95,-7,2
Oc1c(Br)cc(Br)cc1/C=N/c1nc2c(s1)CCCC2,x,9,x,0,67*
Cc1cccc(NC(=O)NCCc2c[nH]c3ccccc23)c1,x,12,x,-17,17
Cc1ccc(-c2nnc(N3CCN(c4ccccn4)CC3)c3ccccc23)cc1,100*,57*,76,0,-4
CCOC(=O)Cn1c(=O)n(CC(=O)OCC)c2ccccc21,-16,-8,96,11,-5
COc1ccccc1CC(=O)O/N=C(\N)Cc1cccc2ccccc12,x,30*,x,-3,8
O=C1c2ccccc2C(=O)N1CCC(c1ccc(F)cc1)c1ccco1 (configuration not stated),77*,4,104,0,4
[N-]=[N+]=CC(=O)CCCN1C(=O)c2ccccc2C1=O,-20,1,101,-1,0
O=C(Nc1ccc(Cl)cc1)N1CCC(c2nc(-c3ccccc3Cl)no2)CC1,x,40*,x,11,-22
SMILES,tolC growth inh,PostGolgi ctrl,HER2 expr 66K,PostGolgi yeast,Ecoli WT expand
Cc1ccc(Nc2nc(-c3c(C)nc4ccccn34)cs2)cc1,x,75*,x,-9,-1
Cc1nn(C)c(C)c1Sc1ccc(Br)cc1,15,14,-9.0*,-6,6
CCCCc1nc(NCCNC(=O)c2ccco2)c(C#N)c2c1CSC(C)(C)C2,3,100*,72,18,5
COc1ccc(OC)c(NC(=O)Cc2coc3ccc4ccccc4c23)c1,x,35*,x,-1,-6
O=C(CSc1nc2ccccc2c(=O)n1Cc1ccco1)N1CCN(c2ccccc2)CC1,30,36*,112,1,-12
CCOP(=O)(c1ccccc1)C1(C#N)CCCC1 (configuration not stated),7,8,101,1,-2
Cc1ccc(CSC2=Nc3ccccc3C3=NC(CCC(=O)NCc4ccco4)C(=O)N23)cc1 (configuration not stated),22,11,98,7,-7

# Source: PubChem BioAssay (SRMLSC)
